Test results from ChEMBL document CHEMBL5653631, “A Potent and Selective ULK1 Inhibitor Suppresses Autophagy and Sensitizes Cancer Cells to Nutrient Stress” (iScience, 2018).
Blank lines part the entries; values can stand above or below the compound they belong to.

Experiments:
[1] = molecular target: T1, Activin receptor type-1 (Homo sapiens) (UniProt Q04771); assay: Inhibition of human recombinant ALK2 at 500 nM related to control ULK1
T1 sequence (whole entry): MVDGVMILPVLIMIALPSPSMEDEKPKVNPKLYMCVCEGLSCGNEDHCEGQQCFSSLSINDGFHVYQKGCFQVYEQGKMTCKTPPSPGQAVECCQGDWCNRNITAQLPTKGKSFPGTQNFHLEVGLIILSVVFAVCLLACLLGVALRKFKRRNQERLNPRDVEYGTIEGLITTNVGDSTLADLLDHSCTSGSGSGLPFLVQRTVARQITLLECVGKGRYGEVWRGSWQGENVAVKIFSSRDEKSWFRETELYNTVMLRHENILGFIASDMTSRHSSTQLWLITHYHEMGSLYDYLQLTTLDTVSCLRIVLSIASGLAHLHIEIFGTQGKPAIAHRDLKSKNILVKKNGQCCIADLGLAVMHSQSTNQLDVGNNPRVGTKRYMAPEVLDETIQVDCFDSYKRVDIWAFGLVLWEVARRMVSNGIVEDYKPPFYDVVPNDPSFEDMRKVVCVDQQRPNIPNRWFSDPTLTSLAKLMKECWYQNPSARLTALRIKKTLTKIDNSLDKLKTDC
Outline: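 Panel of 327 recombinant human kinases, each assayed in vitro by radiometric activity assay in duplicate at a single inhibitor concentration per compound, chosen with reference to its ULK1 inhibition. Activity remaining was expressed as percent of vehicle control, and percent inhibition was calculated as 100 minus percent activity remaining.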

[2] = molecular target: Death-associated protein kinase 2 (Homo sapiens) (UniProt Q9UIK4); assay: Inhibition of human recombinant DAPK2 at 500 nM in presence of ATP by radiometric assay relative to control
Sequence of Death-associated protein kinase 2 (Homo sapiens) (Q9UIK4 whole entry, looked up): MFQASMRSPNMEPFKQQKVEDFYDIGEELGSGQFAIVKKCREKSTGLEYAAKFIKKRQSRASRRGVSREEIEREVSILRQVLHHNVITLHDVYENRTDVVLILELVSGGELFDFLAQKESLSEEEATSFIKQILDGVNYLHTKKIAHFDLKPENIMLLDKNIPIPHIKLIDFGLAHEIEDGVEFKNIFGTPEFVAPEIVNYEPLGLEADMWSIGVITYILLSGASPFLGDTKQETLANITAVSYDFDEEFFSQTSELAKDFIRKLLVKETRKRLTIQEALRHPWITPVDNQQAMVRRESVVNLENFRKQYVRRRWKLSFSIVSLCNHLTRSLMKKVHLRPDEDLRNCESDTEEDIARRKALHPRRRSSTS

[3] = molecular target: Serine/threonine-protein kinase 38-like (Homo sapiens) (UniProt Q9Y2H1); assay: Inhibition of human recombinant NDR2 at 500 nM related to control ULK1
Sequence of Serine/threonine-protein kinase 38-like (Homo sapiens) (Q9Y2H1 2-464 limits assumed): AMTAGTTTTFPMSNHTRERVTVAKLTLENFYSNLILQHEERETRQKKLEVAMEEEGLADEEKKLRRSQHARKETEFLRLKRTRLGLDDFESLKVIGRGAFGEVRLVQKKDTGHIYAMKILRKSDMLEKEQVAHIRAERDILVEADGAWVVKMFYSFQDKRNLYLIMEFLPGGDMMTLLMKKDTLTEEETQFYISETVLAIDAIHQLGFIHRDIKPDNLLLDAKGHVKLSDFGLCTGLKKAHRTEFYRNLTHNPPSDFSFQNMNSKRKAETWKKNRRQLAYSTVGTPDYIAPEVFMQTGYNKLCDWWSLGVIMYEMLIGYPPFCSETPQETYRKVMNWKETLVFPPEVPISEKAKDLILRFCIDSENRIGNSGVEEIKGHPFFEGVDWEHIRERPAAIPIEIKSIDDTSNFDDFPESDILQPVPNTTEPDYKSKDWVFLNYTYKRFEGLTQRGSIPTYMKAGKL

[4] = molecular target: Protein kinase C gamma type (Homo sapiens) (UniProt P05129); assay: Inhibition of human recombinant PKCg at 500 nM related to control ULK1
[5] = molecular target: Casein kinase I isoform gamma-3 (Homo sapiens) (UniProt Q9Y6M4); assay: Inhibition of human recombinant CK1g3 at 500 nM in presence of ATP by radiometric assay relative to control
[6] = molecular target: Platelet-derived growth factor receptor alpha (Homo sapiens) (UniProt P16234); assay: Inhibition of human recombinant PDGFRa at 500 nM in presence of ATP by radiometric assay relative to control
[7] = molecular target: Serine/threonine-protein kinase SIK3 (Homo sapiens) (UniProt Q9Y2K2); assay: Inhibition of human recombinant QSK at 40 nM in presence of ATP by radiometric assay relative to control
Sequence of Serine/threonine-protein kinase SIK3 (Homo sapiens) (Q9Y2K2 whole entry, looked up, canonical isoform): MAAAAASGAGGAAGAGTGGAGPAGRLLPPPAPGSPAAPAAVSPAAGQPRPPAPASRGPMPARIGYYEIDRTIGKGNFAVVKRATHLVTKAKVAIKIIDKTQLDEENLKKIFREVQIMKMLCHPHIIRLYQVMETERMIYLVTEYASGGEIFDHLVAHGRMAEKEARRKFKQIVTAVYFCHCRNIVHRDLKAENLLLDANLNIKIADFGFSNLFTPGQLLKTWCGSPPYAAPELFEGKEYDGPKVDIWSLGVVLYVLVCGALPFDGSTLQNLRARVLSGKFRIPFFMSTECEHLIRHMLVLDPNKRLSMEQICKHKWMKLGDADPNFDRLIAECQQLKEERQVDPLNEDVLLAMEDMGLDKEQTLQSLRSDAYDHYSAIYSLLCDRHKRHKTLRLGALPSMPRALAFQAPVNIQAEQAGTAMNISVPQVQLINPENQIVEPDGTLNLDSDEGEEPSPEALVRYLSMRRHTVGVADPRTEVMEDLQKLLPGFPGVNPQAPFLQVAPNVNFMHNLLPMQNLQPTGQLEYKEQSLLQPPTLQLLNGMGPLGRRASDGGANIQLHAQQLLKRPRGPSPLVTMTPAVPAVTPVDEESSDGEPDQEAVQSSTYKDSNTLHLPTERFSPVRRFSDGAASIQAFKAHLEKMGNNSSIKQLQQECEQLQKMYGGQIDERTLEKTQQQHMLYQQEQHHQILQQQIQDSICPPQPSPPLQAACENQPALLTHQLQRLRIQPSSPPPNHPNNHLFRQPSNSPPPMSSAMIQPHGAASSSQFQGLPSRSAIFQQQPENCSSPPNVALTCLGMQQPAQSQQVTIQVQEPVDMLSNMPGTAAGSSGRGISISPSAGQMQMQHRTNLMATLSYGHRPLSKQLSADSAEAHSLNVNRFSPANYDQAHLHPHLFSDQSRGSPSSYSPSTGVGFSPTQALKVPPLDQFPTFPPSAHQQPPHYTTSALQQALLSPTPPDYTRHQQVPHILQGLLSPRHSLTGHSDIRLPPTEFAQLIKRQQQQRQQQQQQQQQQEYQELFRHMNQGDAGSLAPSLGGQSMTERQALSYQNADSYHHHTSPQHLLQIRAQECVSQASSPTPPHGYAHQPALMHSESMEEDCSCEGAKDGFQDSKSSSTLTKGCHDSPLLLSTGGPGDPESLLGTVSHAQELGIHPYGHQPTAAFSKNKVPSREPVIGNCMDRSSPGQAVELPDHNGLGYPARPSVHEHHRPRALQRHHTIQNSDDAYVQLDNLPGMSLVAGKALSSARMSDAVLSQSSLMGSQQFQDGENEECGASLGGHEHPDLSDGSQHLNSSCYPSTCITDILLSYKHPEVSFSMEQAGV

[8] = molecular target: Casein kinase I isoform gamma-1 (Homo sapiens) (UniProt Q9HCP0); assay: Inhibition of human recombinant CK1g1 at 40 nM related to control ULK1
Sequence of Casein kinase I isoform gamma-1 (Homo sapiens) (Q9HCP0 whole entry, looked up, canonical isoform): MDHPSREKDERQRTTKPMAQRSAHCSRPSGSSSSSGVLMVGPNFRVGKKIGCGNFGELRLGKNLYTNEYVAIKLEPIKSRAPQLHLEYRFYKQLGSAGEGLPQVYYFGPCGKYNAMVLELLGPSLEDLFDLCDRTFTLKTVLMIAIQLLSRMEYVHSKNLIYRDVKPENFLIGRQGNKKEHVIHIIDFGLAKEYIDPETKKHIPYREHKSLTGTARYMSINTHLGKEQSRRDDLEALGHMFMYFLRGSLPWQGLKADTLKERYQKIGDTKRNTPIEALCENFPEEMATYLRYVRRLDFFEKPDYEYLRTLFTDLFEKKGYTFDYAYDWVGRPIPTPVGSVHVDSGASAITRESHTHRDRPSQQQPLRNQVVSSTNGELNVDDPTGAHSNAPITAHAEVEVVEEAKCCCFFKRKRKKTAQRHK

[9] = molecular target: Protein kinase C eta type (Homo sapiens) (UniProt P24723); assay: Inhibition of human recombinant PKCH at 40 nM related to control ULK1
[10] = molecular target: T2, Serine/threonine-protein kinase DCLK3 (Homo sapiens) (UniProt Q9C098); assay: Inhibition of human recombinant DCAMKL3 at 40 nM related to control ULK1
T2 sequence (whole entry): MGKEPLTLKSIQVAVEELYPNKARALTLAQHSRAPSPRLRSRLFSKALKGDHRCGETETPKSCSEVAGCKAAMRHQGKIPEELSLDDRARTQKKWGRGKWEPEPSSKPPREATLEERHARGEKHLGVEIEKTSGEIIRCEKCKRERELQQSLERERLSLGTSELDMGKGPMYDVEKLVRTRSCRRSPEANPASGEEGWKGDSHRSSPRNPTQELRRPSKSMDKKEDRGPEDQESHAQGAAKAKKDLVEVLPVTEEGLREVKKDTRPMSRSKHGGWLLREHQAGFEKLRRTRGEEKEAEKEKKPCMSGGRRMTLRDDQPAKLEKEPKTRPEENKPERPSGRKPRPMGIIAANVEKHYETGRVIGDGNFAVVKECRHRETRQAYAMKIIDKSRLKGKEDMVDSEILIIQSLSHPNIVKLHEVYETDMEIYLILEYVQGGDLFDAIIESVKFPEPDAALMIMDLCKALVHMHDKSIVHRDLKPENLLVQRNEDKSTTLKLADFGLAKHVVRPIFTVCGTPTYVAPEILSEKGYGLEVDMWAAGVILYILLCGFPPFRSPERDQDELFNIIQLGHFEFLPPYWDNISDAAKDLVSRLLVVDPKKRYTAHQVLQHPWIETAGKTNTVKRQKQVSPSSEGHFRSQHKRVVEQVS

[11] = molecular target: T3, Tyrosine-protein kinase TXK (Homo sapiens) (UniProt P42681); assay: Inhibition of human recombinant TXK at 40 nM related to control ULK1
T3 sequence (whole entry): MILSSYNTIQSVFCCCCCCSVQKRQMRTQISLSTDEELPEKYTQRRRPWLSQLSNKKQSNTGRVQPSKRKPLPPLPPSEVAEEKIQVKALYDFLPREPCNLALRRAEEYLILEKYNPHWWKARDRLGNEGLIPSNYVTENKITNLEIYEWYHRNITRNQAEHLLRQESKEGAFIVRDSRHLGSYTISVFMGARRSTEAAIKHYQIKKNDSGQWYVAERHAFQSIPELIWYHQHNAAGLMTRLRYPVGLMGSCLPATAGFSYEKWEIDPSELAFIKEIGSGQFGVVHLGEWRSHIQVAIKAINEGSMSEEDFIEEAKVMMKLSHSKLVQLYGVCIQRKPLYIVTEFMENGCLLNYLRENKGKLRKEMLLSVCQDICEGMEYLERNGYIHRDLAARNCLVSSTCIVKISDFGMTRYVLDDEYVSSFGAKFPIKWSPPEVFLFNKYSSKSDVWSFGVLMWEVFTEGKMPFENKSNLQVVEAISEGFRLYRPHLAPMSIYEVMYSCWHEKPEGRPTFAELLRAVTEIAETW

[12] = molecular target: Cyclin-dependent kinase 2 (Homo sapiens) (UniProt P24941); assay: Inhibition of human recombinant CDK2 at 40 nM in presence of ATP by radiometric assay relative to control
[13] = molecular target: Rho-associated protein kinase 1 (Homo sapiens) (UniProt Q13464); assay: Inhibition of human recombinant ROCK1 at 15 nM in presence of ATP by radiometric assay relative to control
Sequence of Rho-associated protein kinase 1 (Homo sapiens) (Q13464 2-1354 limits assumed): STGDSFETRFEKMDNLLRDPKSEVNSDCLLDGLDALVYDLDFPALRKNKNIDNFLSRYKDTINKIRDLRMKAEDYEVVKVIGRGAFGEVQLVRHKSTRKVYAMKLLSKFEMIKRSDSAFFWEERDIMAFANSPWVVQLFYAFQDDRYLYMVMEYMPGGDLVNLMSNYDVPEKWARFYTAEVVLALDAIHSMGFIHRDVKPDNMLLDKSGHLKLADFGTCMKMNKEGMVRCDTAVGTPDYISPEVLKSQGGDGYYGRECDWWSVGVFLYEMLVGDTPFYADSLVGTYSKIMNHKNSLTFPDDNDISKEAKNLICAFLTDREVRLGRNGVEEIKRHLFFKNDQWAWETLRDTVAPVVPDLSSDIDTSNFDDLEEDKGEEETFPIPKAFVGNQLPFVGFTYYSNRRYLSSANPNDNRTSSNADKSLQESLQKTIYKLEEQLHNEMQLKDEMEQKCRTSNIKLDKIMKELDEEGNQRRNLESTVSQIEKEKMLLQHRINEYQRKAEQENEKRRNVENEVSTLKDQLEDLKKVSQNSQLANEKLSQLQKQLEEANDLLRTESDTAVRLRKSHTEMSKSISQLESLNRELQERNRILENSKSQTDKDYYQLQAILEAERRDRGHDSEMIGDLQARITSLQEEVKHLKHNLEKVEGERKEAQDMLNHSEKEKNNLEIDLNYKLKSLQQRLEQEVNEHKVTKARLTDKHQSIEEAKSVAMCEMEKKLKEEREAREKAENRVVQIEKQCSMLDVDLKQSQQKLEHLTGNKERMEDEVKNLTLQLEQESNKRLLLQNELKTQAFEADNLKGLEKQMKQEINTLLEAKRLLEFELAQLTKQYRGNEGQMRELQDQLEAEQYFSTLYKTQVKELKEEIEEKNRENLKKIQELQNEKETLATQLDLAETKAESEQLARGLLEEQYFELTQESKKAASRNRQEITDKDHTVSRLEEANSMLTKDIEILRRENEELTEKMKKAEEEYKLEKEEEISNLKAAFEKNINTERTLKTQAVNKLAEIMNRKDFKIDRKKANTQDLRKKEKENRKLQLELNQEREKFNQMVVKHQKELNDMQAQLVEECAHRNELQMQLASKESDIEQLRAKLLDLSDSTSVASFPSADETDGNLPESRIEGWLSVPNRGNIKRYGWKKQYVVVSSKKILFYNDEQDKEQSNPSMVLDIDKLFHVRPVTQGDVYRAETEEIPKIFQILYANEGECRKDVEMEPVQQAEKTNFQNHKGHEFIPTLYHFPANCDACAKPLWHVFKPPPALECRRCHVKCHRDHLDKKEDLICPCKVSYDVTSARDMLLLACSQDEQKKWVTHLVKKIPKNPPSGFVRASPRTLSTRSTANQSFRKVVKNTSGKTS

[14] = species on record: Homo sapiens; assay: Inhibition of human recombinant CK1d at 15 nM related to control ULK1
[15] = molecular target: Serine/threonine-protein kinase PRP4 homolog (Homo sapiens) (UniProt Q13523); assay: Inhibition of human recombinant PRP4 at 15 nM in presence of ATP by radiometric assay relative to control
[16] = molecular target: Calcium/calmodulin-dependent protein kinase type 1 (Homo sapiens) (UniProt Q14012); assay: Inhibition of human recombinant CaMK1a at 15 nM in presence of ATP by radiometric assay relative to control
Sequence of Calcium/calmodulin-dependent protein kinase type 1 (Homo sapiens) (Q14012 whole entry, looked up): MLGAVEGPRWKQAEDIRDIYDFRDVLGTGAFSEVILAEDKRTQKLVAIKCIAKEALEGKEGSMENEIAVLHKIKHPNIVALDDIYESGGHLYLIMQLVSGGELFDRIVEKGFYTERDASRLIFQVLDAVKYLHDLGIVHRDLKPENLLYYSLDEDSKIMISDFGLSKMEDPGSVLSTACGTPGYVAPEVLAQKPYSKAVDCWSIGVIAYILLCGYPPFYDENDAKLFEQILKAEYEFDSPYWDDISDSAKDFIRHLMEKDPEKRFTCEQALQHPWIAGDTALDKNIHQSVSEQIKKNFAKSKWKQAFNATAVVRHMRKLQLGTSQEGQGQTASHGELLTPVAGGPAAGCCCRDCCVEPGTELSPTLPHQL

[17] = molecular target: Misshapen-like kinase 1 (Homo sapiens) (UniProt Q8N4C8); assay: Inhibition of human recombinant MINK at 15 nM related to control ULK1

- fold change (FC) [1]: 0.62
- fold change (FC) [3]: 0.2
- fold change (FC) [4]: 0.12
- inhibition [5]: 0%
- inhibition [6]: 0%
Compound: CNC(=O)c1ccccc1Oc1nc(Nc2cc(OC)c(OC)c(OC)c2)ncc1Br
- inhibition [2]: 0%

- inhibition [7]: 59%
- fold change (FC) [8]: 0
- fold change (FC) [9]: 0
- fold change (FC) [10]: 0.03
- fold change (FC) [11]: 0.18
- inhibition [12]: 29%
Compound: O=C(N[C@@H](C1CC1)C(F)(F)F)c1cc(-c2cnn3cc(-c4ccc(F)cc4)cnc23)cs1

- inhibition [13]: 8%
- fold change (FC) [14]: 0.03
- inhibition [15]: 6%
- inhibition [16]: 7%
- fold change (FC) [17]: 0.05
Compound: CC(C)[C@H](NC(=O)c1cc(-c2cnn3cc(-c4ccc(OCCN5CCCCC5)cc4)cnc23)cs1)C(F)(F)F
